Active and inactive are the calls of the source. The rule behind the calls is not given here.
System: NS3 helicase (Hepatitis C virus genotype 1a)
Assay: Inhibition of HCV 1a NS3 helicase by fluorimetry
Details: not given

Row | Compound | IC50
1 | COc1cccc2c(=O)c3cccc(C(=O)Nc4cc(Cl)ccn4)c3[nH]c12 | 35.8 µM
2 | COc1cccc2c(=O)c3cc(F)cc(C(=O)Nc4ccccn4)c3[nH]c12 | 4.7 µM
3 | COc1cccc2c(=O)c3cc(Cl)cc(C(=O)Nc4cc(Cl)ccn4)c3[nH]c12 | 1.5 µM
4 | COc1cccc2c(=O)c3cccc(C(=O)Nc4cccnc4)c3[nH]c12 | 20.6 µM
5 | COc1cccc2c(=O)c3cc(F)cc(C(=O)Nc4cccnc4)c3[nH]c12 | 8.6 µM
6 | COc1cccc2c(=O)c3cc(F)cc(C(=O)Nc4cc(Cl)ccn4)c3[nH]c12 | 46.3 µM
7 | O=C(Nc1ccncc1)c1cccc2c(=O)c3cccc(OCc4ccccc4)c3[nH]c12 | 8 µM
8 | COc1cccc2c(=O)c3cc(Cl)cc(C(=O)Nc4cccnc4)c3[nH]c12 | 54.6 µM
9 | COc1cc(NC(=O)c2cccc3c(=O)c4cccc(OC)c4[nH]c23)cc(OC)c1OC | 751 µM
10 | COc1cccc2c(=O)c3cc(Cl)cc(C(=O)Nc4ccccn4)c3[nH]c12 | 64.7 µM
11 | COc1cccc2c(=O)c3cccc(C(=O)Nc4ccccn4)c3[nH]c12 | 6.2 µM

Target: not listed separately
Assay: Inhibition of HCV NS3 helicase in presence of 2.5 mM ATP
Parameters: species or system Hepacivirus hominis
Details: not given

Row | Compound | IC50
12 | COc1cccc2c(=O)c3cc(F)cc(C(=O)Nc4ccccn4)c3[nH]c12 | 5.1 µM
13 | COc1cccc2c(=O)c3cc(Cl)cc(C(=O)Nc4cc(Cl)ccn4)c3[nH]c12 | 1.1 µM
14 | COc1cccc2c(=O)c3cc(F)cc(C(=O)Nc4cccnc4)c3[nH]c12 | 9.9 µM

System: not listed separately
Assay: Therapeutic index, ratio of CC50 for human HuH7 cells to EC50 for HCV 1b
Format: cell-based, Huh-7
Details: read-out: Ratio CC50/EC50
In short: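 Therapeutic index calculated as CC50 (XTT, replicon-bearing Huh-7 cells) divided by EC50 (luminescence replicon assay, genotype 1b).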

Row | Compound | selectivity ratio
15 | COc1cccc2c(=O)c3cccc(C(=O)Nc4cccnc4)c3[nH]c12 | > 28
16 | COc1cccc2c(=O)c3cc(F)cc(C(=O)Nc4cccnc4)c3[nH]c12 | > 1000
17 | NC(=O)c1ncn([C@@H]2O[C@H](CO)[C@@H](O)[C@H]2O)n1 [RIBAVIRIN] | 60.2
18 | [N-]=[N+]=N[C@]1(CO)O[C@@H](n2ccc(N)nc2=O)[C@H](O)[C@@H]1O [4'-AZIDOCYTIDINE] | > 143
19 | COc1cccc2c(=O)c3cc(Cl)cc(C(=O)Nc4cccnc4)c3[nH]c12 | 20.1
20 | COc1cc(NC(=O)c2cccc3c(=O)c4cccc(OC)c4[nH]c23)cc(OC)c1OC | > 2.5
21 | COc1cccc2c(=O)c3cc(Cl)cc(C(=O)Nc4ccccn4)c3[nH]c12 | 3.2
22 | COc1cccc2c(=O)c3cccc(C(=O)Nc4ccccn4)c3[nH]c12 | 1.1

System: Hepatitis C virus
Assay: Antiviral activity against HCV 1b infected in human HuH7 cells assessed as inhibition of viral RNA replication after 4 days by replicon assay
Format: functional, organism-based, Hepacivirus hominis
Details: genotype 1b, Huh-7, 96 h
In short: (§1)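 Huh-7 cells carrying genotype 1b subgenomic replicon; compounds in DMSO tested from 1 to 200 μM or 1 μM to 1 mM depending on solubility; luminescence-based replicon RNA amplification assay; EC50 = concentration reducing luminescence by 50%.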

Row | Compound | EC50
23 | COc1cccc2c(=O)c3cc(Cl)cc(C(=O)Nc4cc(Cl)ccn4)c3[nH]c12 | > 100 µM
24 | COc1cccc2c(=O)c3cccc(C(=O)Nc4cccnc4)c3[nH]c12 | 3.5 µM
25 | COc1cccc2c(=O)c3cc(F)cc(C(=O)Nc4cccnc4)c3[nH]c12 | 0.98 µM
26 | COc1cccc2c(=O)c3cc(F)cc(C(=O)Nc4cc(Cl)ccn4)c3[nH]c12 | > 100 µM
27 | NC(=O)c1ncn([C@@H]2O[C@H](CO)[C@@H](O)[C@H]2O)n1 [RIBAVIRIN] | 17.6 µM
28 | O=C(Nc1ccncc1)c1cccc2c(=O)c3cccc(OCc4ccccc4)c3[nH]c12 | > 100 µM
29 | COc1cccc2c(=O)c3cc(Cl)cc(C(=O)Nc4cccnc4)c3[nH]c12 | 0.96 µM
30 | COc1cc(NC(=O)c2cccc3c(=O)c4cccc(OC)c4[nH]c23)cc(OC)c1OC | 203 µM
31 | COc1cccc2c(=O)c3cc(Cl)cc(C(=O)Nc4ccccn4)c3[nH]c12 | 5 µM
32 | COc1cccc2c(=O)c3cccc(C(=O)Nc4ccccn4)c3[nH]c12 | 2.3 µM

System: Hepatitis C virus
Assay: Antiviral activity against HCV 1b infected in human HuH7 cells assessed as inhibition of viral RNA replication at 2.7 uM after 4 days by replicon assay
Format: functional, Hepacivirus hominis
Details: genotype 1b, Huh-7, 96 h
In short: as §1

Row | Compound | inhibition at 2.7 µM
33 | COc1cccc2c(=O)c3cc(F)cc(C(=O)Nc4ccccn4)c3[nH]c12 | 30%

Target: not listed separately
Assay: Inhibition of HCV NS3 helicase in presence of 0.5 mM ATP
Parameters: species or system Hepacivirus hominis
Details: not given

Row | Compound | IC50
34 | COc1cccc2c(=O)c3cc(F)cc(C(=O)Nc4ccccn4)c3[nH]c12 | 6.5 µM
35 | COc1cccc2c(=O)c3cc(Cl)cc(C(=O)Nc4cc(Cl)ccn4)c3[nH]c12 | 1.1 µM
36 | COc1cccc2c(=O)c3cc(F)cc(C(=O)Nc4cccnc4)c3[nH]c12 | 10.9 µM

System: Hepatitis C virus
Assay: Antiviral activity against HCV 1b infected in human HuH7 cells assessed as inhibition of viral RNA replication at 10 uM after 4 days by replicon assay
Format: functional, Hepacivirus hominis
Details: genotype 1b, Huh-7, 168 h, in the assay text read “after 7 days” for “after 4 days”
In short: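 Huh-7 cells with genotype 1b subgenomic replicon seeded at 4 × 10⁵ per dish in DMEM, grown 7 days with 0, 1, 10 or 100 μM compound; 5 μg total RNA reverse transcribed (3UTR, oligo(dT)15, random hexamer primers), equal cDNA used for real-time PCR (45 cycles, 56 °C annealing) to quantify replicon RNA.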

Row | Compound | inhibition at 10 µM
37 | COc1cccc2c(=O)c3cc(F)cc(C(=O)Nc4cccnc4)c3[nH]c12 | 85%

System: Nucleic Acid
Assay: Binding affinity to HCV dsRNA assessed as inhibition of ethidium bromide RNA intercalation by gel migration retardation assay
Format: nucleic-acid assay
Details: Hepacivirus hominis
In short: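 dsRNA gel migration retardation assay: compound incubated with dsRNA, ethidium bromide staining; intercalation read as partial or total disappearance of the dsRNA band; DMSO and epidoxorubicin controls.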

Row | Compound | Activity
38 | COc1cccc2c(=O)c3cc(Cl)cc(C(=O)Nc4ccccn4)c3[nH]c12 | inactive

System: Hepatitis C virus
Assay: Antiviral activity against HCV 1b infected in mutant human HuH7 cells assessed as inhibition of viral RNA replication after 4 days by replicon assay
Format: functional, organism-based, Hepacivirus hominis
Details: genotype 1b, Huh-7, 96 h

Row | Compound | EC50
39 | COc1cccc2c(=O)c3cc(F)cc(C(=O)Nc4cccnc4)c3[nH]c12 | 251 µM

System: not listed separately
Assay: Cytotoxicity against human HuH7 cells after3 days by XTT assay
Details: not given

Row | Compound | CC50 at 72 h
40 | COc1cccc2c(=O)c3cccc(C(=O)Nc4cc(Cl)ccn4)c3[nH]c12 | 171 µM
41 | COc1cccc2c(=O)c3cc(F)cc(C(=O)Nc4ccccn4)c3[nH]c12 | > 100 µM
42 | COc1cccc2c(=O)c3cc(Cl)cc(C(=O)Nc4cc(Cl)ccn4)c3[nH]c12 | > 100 µM
43 | COc1cccc2c(=O)c3cccc(C(=O)Nc4cccnc4)c3[nH]c12 | > 100 µM
44 | COc1cccc2c(=O)c3cc(F)cc(C(=O)Nc4cccnc4)c3[nH]c12 | > 1000 µM
45 | COc1cccc2c(=O)c3cc(F)cc(C(=O)Nc4cc(Cl)ccn4)c3[nH]c12 | > 100 µM
46 | NC(=O)c1ncn([C@@H]2O[C@H](CO)[C@@H](O)[C@H]2O)n1 [RIBAVIRIN] | 1060 µM
47 | [N-]=[N+]=N[C@]1(CO)O[C@@H](n2ccc(N)nc2=O)[C@H](O)[C@@H]1O [4'-AZIDOCYTIDINE] | > 200 µM
48 | O=C(Nc1ccncc1)c1cccc2c(=O)c3cccc(OCc4ccccc4)c3[nH]c12 | > 100 µM
49 | COc1cccc2c(=O)c3cc(Cl)cc(C(=O)Nc4cccnc4)c3[nH]c12 | 19.3 µM
50 | COc1cc(NC(=O)c2cccc3c(=O)c4cccc(OC)c4[nH]c23)cc(OC)c1OC | > 500 µM
51 | COc1cccc2c(=O)c3cc(Cl)cc(C(=O)Nc4ccccn4)c3[nH]c12 | 15.8 µM
52 | COc1cccc2c(=O)c3cccc(C(=O)Nc4ccccn4)c3[nH]c12 | 2.5 µM

Target: not listed separately
Assay: Inhibition of HCV 3a NS3 helicase by fluorimetry
Parameters: species or system Hepatitis C virus subtype 3a
Details: not given
In short: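 Fluorometric helicase unwinding assay with a dsDNA substrate at 37 °C; NS3 helicase domain (genotype […], from patient-derived RNA) expressed in baculovirus and purified from insect cells, used at 50 nM; IC50 = concentration reducing helicase activity by 50%, relative to DMSO control.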

Row | Compound | IC50
53 | COc1cccc2c(=O)c3cc(F)cc(C(=O)Nc4cccnc4)c3[nH]c12 | 7.3 µM

System: Hepatitis C virus
Assay: Antiviral activity against HCV 1b infected in human HuH7 cells assessed as inhibition of viral RNA replication at 5.8 uM after 4 days by replicon assay
Format: functional, Hepacivirus hominis
Details: genotype 1b, Huh-7, 96 h
In short: as §1

Row | Compound | inhibition at 5.8 µM
54 | COc1cccc2c(=O)c3cccc(C(=O)Nc4cc(Cl)ccn4)c3[nH]c12 | 30%

System: Nucleic Acid
Assay: Binding affinity to […] assessed as inhibition of ethidium bromide DNA intercalation by gel migration retardation assay
Format: nucleic-acid assay
Details: Hepacivirus hominis
In short: (§2)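 dsNA gel migration retardation assay on dsDNA: compound (100 or 500 μM) incubated with dsDNA, ethidium bromide staining; intercalation read as partial or total loss of the dsDNA band; DMSO as negative and epidoxorubicin as positive control.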

Row | Compound | Activity
55 | COc1cccc2c(=O)c3cccc(C(=O)Nc4cccnc4)c3[nH]c12 | Active
56 | COc1cccc2c(=O)c3cccc(C(=O)Nc4ccccn4)c3[nH]c12 | Active

System: Nucleic Acid
Assay: Binding affinity to […] assessed as inhibition of ethidium bromide DNA intercalation at 100 uM by gel migration retardation assay
Format: nucleic-acid assay
Details: Hepacivirus hominis
In short: as §2

Row | Compound | Activity
57 | COc1cccc2c(=O)c3cccc(C(=O)Nc4cccnc4)c3[nH]c12 | Active

Target: not listed separately
Assay: Inhibition of HCV NS3 helicase in presence of 1.5 mM ATP
Parameters: species or system Hepacivirus hominis
Details: not given

Row | Compound | IC50
58 | COc1cccc2c(=O)c3cc(F)cc(C(=O)Nc4ccccn4)c3[nH]c12 | 4.7 µM
59 | COc1cccc2c(=O)c3cc(Cl)cc(C(=O)Nc4cc(Cl)ccn4)c3[nH]c12 | 1.5 µM
60 | COc1cccc2c(=O)c3cc(F)cc(C(=O)Nc4cccnc4)c3[nH]c12 | 8.6 µM

Source: ChEMBL document CHEMBL1156199, “Synthesis of new acridone derivatives, inhibitors of NS3 helicase, which efficiently and specifically inhibit subgenomic HCV replication” (J Med Chem, 2010)
